Molecular target: Steroidogenic factor 1 (Homo sapiens) (UniProt Q13285)
Assay: SF-1 driven luciferase reporter response, dose response, counter-screen for RORA activator project, CHO-K1 cells (AID 695)
Details: CHO-K1 SF1 luciferase transactivation, luminescence
Method in brief: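 Material – transiently transfected CHO-K1, Gal4-DBD/human SF-1 LBD fusion, 5xGal4-luciferase reporter · Signal – luciferase luminescence with SteadyLite reagent · Replication – triplicate wells per concentration · Times – 20 h compound treatment, 37 °C · Measure – EC50 by four-parameter fit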

In the case of `C=CCOc1ccc(/C=C/C(C)=N\O)cc1`, the EC50 is reported as 1020 nM.

`O=C1COc2ccc(OCc3ccc(F)cc3)cc21` gave an EC50 of 1710 nM.
